# Where “and” joins values, the source holds several entries; their conditions need not be identical. Equal values may be shown once.
# What was measured:
# Type in all cases: toxicity, cell-based
# [1] = test system: U2OS; assay: Incucyte cell viability with U2OS; settings: human, 10 µM, compound concentration 10 uM; note: filed as whole numbers so only -1 and 0 and 1 occur
# [2] = test system: HEK-293T; assay: Multiplex assay against HEK293T; settings: human, 10 µM, compound concentration 10 uM
# In short: (§1)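 Live cells carried four stains from seeding: Hoechst33342, BioTracker Green Microtubule Cytoskeleton Dye, MitoTracker Red and Annexin V Alexa Fluor 680. They were imaged on a CQ1 microscope at 37°C and 5% CO2 after compound addition. Using CellPathfinder machine-learning gating, cells were split into Hoechst high-intensity objects or normal cells, normal cells into healthy, pyknosed or fragmented nuclei, and pyknosed cells into mitotic or apoptotic; tubulin, mitochondrial-mass and membrane-permeability phenotypes are per cents of healthy-nucleus cells.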
# [3] = test system: Fibroblast; assay: Multiplex assay against human fibroblast; settings: 10 µM, compound concentration 10 uM; in short: as §1
# [4] = test system: HEK-293T; assay: Incucyte cell viability with HEK293T; settings: human, 10 µM, compound concentration 10 uM; note: filed as whole numbers so only -1 and 0 and 1 occur
# [5] = test system: Fibroblast; assay: Incucyte cell viability with human fibroblast; settings: 10 µM, compound concentration 10 uM; note: filed as whole numbers so only -1 and 0 and 1 occur
# [6] = test system: U2OS; assay: Multiplex assay against U2OS; settings: human, 10 µM, compound concentration 10 uM; in short: as §1
# [7] = 0 h, replicate number 1, timepoint 0 hours
# [8] = 6 h, replicate number 1, timepoint 6 hours
# [9] = 12 h, replicate number 1, timepoint 12 hours
# [10] = 18 h, replicate number 1, timepoint 18 hours
# [11] = 24 h, replicate number 1, timepoint 24 hours
structure (smiles),measurement,setting,value
CCN1CCN(Cc2ccc(NC(=O)c3ccc(C)c(Oc4ccnc5[nH]ccc45)c3)cc2C(F)(F)F)CC1.Cl.Cl.Cl.O,Growth Rate,[1]; [7],0
same,Growth Rate,[1]; [8],0
same,Growth Rate,"[1]; 6 h, replicate number 2, timepoint 6 hours",1
same,Growth Rate,[1]; [9],0
same,Growth Rate,[1]; [10],0
same,Growth Rate,[1]; [11],0
same,Population Apoptotic (%),"[2]; 12 h, replicate 1",19% and 50%
same,Population Fragmented Nuclei (%),"[2]; 12 h, replicate 1",21% and 19%
same,Population Healthy Nuclei (%),"[2]; 12 h, replicate 1",47% and 20%
same,Population Hoechst High Intensity Objects (%),"[2]; 12 h, replicate 1",20% and 25%
same,Population Membrane Permeable-Phenotype (%),"[2]; 12 h, replicate 1",5% and 7%
same,Population Mitotic Cells (%),"[2]; 12 h, replicate 1",80% and 49%
same,Population Normal (%),"[2]; 12 h, replicate 1",79% and 74%
same,Population Pyknosed Nuclei (%),"[2]; 12 h, replicate 1",31% and 60%
same,Total Cell Count,"[2]; 12 h, replicate 1",451 and 581
same,Population Fragmented Nuclei (%),"[2]; 12 h, replicate 2",3% and 6%
same,Population Healthy Nuclei (%),"[2]; 12 h, replicate 2",66% and 86%
same,Population Hoechst High Intensity Objects (%),"[2]; 12 h, replicate 2",5% and 2%
same,Population Membrane Permeable-Phenotype (%),"[2]; 12 h, replicate 2",2% and 1%
same,Population Mitotic Cells (%),"[2]; 12 h, replicate 2",47% and 87%
same,Population Normal (%),"[2]; 12 h, replicate 2",94% and 97%
same,Total Cell Count,"[2]; 12 h, replicate 2",837 and 1347
same,Population Fragmented Nuclei (%),"[2]; 24 h, replicate 1",21% and 23%
same,Population Healthy Nuclei (%),"[2]; 24 h, replicate 1",25% and 58%
same,Population Hoechst High Intensity Objects (%),"[2]; 24 h, replicate 1",29% and 13%
same,Population Membrane Permeable-Phenotype (%),"[2]; 24 h, replicate 1",8% and 7%
same,Population Normal (%),"[2]; 24 h, replicate 1",70% and 86%
same,Total Cell Count,"[2]; 24 h, replicate 1",528 and 497
same,Population Healthy Nuclei (%),"[2]; 24 h, replicate 2",71% and 83%
same,Population Hoechst High Intensity Objects (%),"[2]; 24 h, replicate 2",6% and 5%
same,Population Membrane Permeable-Phenotype (%),"[2]; 24 h, replicate 2",1% and 3%
same,Population Mitotic Cells (%),"[2]; 24 h, replicate 2",32% and 91%
same,Population Normal (%),"[2]; 24 h, replicate 2",93% and 94%
same,Total Cell Count,"[2]; 24 h, replicate 2",779 and 2092
same,Population Apoptotic (%),"[3]; 12 h, replicate 1",75% and 44%
same,Population Fragmented Nuclei (%),"[3]; 12 h, replicate 1",42% and 25%
same,Population Healthy Nuclei (%),"[3]; 12 h, replicate 1",42% and 50%
same,Population Hoechst High Intensity Objects (%),"[3]; 12 h, replicate 1",20%
same,Population Membrane Permeable-Phenotype (%),"[3]; 12 h, replicate 1",6% and 2%
same,Population Mitochondria Different-Phenotype (%),"[3]; 12 h, replicate 1",8%
same,Population Mitotic Cells (%),"[3]; 12 h, replicate 1",25% and 55%
same,Population Normal (%),"[3]; 12 h, replicate 1",79%
same,Population Pyknosed Nuclei (%),"[3]; 12 h, replicate 1",14% and 25%
same,Population Tubulin-Different-Phenotype (%),"[3]; 12 h, replicate 1",13% and 25%
same,Total Cell Count,"[3]; 12 h, replicate 1",169 and 323
same,Population Fragmented Nuclei (%),"[3]; 12 h, replicate 2",74% and 45%
same,Population Healthy Nuclei (%),"[3]; 12 h, replicate 2",23% and 34%
same,Population Hoechst High Intensity Objects (%),"[3]; 12 h, replicate 2",36% and 41%
same,Population Membrane Permeable-Phenotype (%),"[3]; 12 h, replicate 2",18% and 0%
same,Population Mitochondria Different-Phenotype (%),"[3]; 12 h, replicate 2",0% and 12%
same,Population Mitotic Cells (%),"[3]; 12 h, replicate 2",100% and 44%
same,Population Normal (%),"[3]; 12 h, replicate 2",63% and 58%
same,Population Tubulin-Different-Phenotype (%),"[3]; 12 h, replicate 2",18% and 37%
same,Total Cell Count,"[3]; 12 h, replicate 2",74 and 79
same,Population Apoptotic (%),"[3]; 24 h, replicate 1",76% and 41%
same,Population Fragmented Nuclei (%),"[3]; 24 h, replicate 1",45% and 29%
same,Population Healthy Nuclei (%),"[3]; 24 h, replicate 1",46%
same,Population Hoechst High Intensity Objects (%),"[3]; 24 h, replicate 1",23% and 52%
same,Population Membrane Permeable-Phenotype (%),"[3]; 24 h, replicate 1",5% and 2%
same,Population Mitochondria Different-Phenotype (%),"[3]; 24 h, replicate 1",13% and 14%
same,Population Mitotic Cells (%),"[3]; 24 h, replicate 1",23% and 58%
same,Population Normal (%),"[3]; 24 h, replicate 1",76% and 47%
same,Population Pyknosed Nuclei (%),"[3]; 24 h, replicate 1",8% and 23%
same,Population Tubulin-Different-Phenotype (%),"[3]; 24 h, replicate 1",20% and 32%
same,Total Cell Count,"[3]; 24 h, replicate 1",210 and 306
same,Population Apoptotic (%),"[3]; 24 h, replicate 2",50% and 30%
same,Population Fragmented Nuclei (%),"[3]; 24 h, replicate 2",59% and 50%
same,Population Healthy Nuclei (%),"[3]; 24 h, replicate 2",36% and 19%
same,Population Hoechst High Intensity Objects (%),"[3]; 24 h, replicate 2",38% and 40%
same,Population Mitotic Cells (%),"[3]; 24 h, replicate 2",50% and 69%
same,Population Normal (%),"[3]; 24 h, replicate 2",61% and 60%
same,Population Tubulin-Different-Phenotype (%),"[3]; 24 h, replicate 2",41% and 50%
same,Total Cell Count,"[3]; 24 h, replicate 2",76 and 70
same,Growth Rate,"[4]; 0 h, replicate number 2, timepoint 0 hours",0
same,Growth Rate,[4]; [8],0
same,Growth Rate,[4]; [9],0
same,Growth Rate,[4]; [10],0
same,Growth Rate,[4]; [11],0
same,Growth Rate,[5]; [7],0
same,Growth Rate,[5]; [8],1
same,Growth Rate,[5]; [9],0
same,Growth Rate,[5]; [10],0
same,Growth Rate,[5]; [11],0
same,Population Apoptotic (%),"[6]; 12 h, replicate 1",66% and 38%
same,Population Healthy Nuclei (%),"[6]; 12 h, replicate 1",34% and 87%
same,Population Hoechst High Intensity Objects (%),"[6]; 12 h, replicate 1",7% and 4%
same,Population Membrane Permeable-Phenotype (%),"[6]; 12 h, replicate 1",18% and 17%
same,Population Mitotic Cells (%),"[6]; 12 h, replicate 1",33% and 61%
same,Population Normal (%),"[6]; 12 h, replicate 1",92% and 95%
same,Total Cell Count,"[6]; 12 h, replicate 1",219 and 182
same,Population Fragmented Nuclei (%),"[6]; 12 h, replicate 2",17% and 9%
same,Population Healthy Nuclei (%),"[6]; 12 h, replicate 2",40% and 83%
same,Population Hoechst High Intensity Objects (%),"[6]; 12 h, replicate 2",14% and 11%
same,Population Membrane Permeable-Phenotype (%),"[6]; 12 h, replicate 2",20% and 10%
same,Population Mitotic Cells (%),"[6]; 12 h, replicate 2",30% and 87%
same,Population Normal (%),"[6]; 12 h, replicate 2",85% and 88%
same,Population Pyknosed Nuclei (%),"[6]; 12 h, replicate 2",42%
same,Total Cell Count,"[6]; 12 h, replicate 2",113 and 91
same,Population Apoptotic (%),"[6]; 24 h, replicate 1",37%
same,Population Normal (%),"[6]; 24 h, replicate 1",79% and 98%
same,Population Pyknosed Nuclei (%),"[6]; 24 h, replicate 1",10%
same,Population Tubulin-Different-Phenotype (%),"[6]; 24 h, replicate 1",10%
same,Total Cell Count,"[6]; 24 h, replicate 1",255 and 248
same,Population Apoptotic (%),"[6]; 24 h, replicate 2",90% and 58%
same,Population Fragmented Nuclei (%),"[6]; 24 h, replicate 2",16% and 11%
same,Population Hoechst High Intensity Objects (%),"[6]; 24 h, replicate 2",23% and 18%
same,Population Normal (%),"[6]; 24 h, replicate 2",76% and 81%
same,Total Cell Count,"[6]; 24 h, replicate 2",133 and 117

# Reference: ChEMBL document CHEMBL4689842, “EUbOPEN Chemogenomics Library wave 1” (2021)
